This is an account of results in ChEMBL document CHEMBL3297646, “Structure-activity relationship study of non-steroidal NPC1L1 ligands identified through cell-based assay using pharmacological chaperone effect as a readout” (Bioorg Med Chem, 2014).

Activity calls are given as the source filed them. No cut-off for these calls is given here.

Data set [1] addresses Liver X receptor (Homo sapiens) (UniProt Q13133+P55055). Description: Activation of LXR (unknown origin) expressed in HEK293 cells at 30 uM after 16 hrs by luciferase reporter gene assay. The format is cell-based.
The target of data set [2] is T1, NPC1-like intracellular cholesterol transporter 1 (Homo sapiens) (UniProt Q9UHC9).
T1 sequence (whole entry): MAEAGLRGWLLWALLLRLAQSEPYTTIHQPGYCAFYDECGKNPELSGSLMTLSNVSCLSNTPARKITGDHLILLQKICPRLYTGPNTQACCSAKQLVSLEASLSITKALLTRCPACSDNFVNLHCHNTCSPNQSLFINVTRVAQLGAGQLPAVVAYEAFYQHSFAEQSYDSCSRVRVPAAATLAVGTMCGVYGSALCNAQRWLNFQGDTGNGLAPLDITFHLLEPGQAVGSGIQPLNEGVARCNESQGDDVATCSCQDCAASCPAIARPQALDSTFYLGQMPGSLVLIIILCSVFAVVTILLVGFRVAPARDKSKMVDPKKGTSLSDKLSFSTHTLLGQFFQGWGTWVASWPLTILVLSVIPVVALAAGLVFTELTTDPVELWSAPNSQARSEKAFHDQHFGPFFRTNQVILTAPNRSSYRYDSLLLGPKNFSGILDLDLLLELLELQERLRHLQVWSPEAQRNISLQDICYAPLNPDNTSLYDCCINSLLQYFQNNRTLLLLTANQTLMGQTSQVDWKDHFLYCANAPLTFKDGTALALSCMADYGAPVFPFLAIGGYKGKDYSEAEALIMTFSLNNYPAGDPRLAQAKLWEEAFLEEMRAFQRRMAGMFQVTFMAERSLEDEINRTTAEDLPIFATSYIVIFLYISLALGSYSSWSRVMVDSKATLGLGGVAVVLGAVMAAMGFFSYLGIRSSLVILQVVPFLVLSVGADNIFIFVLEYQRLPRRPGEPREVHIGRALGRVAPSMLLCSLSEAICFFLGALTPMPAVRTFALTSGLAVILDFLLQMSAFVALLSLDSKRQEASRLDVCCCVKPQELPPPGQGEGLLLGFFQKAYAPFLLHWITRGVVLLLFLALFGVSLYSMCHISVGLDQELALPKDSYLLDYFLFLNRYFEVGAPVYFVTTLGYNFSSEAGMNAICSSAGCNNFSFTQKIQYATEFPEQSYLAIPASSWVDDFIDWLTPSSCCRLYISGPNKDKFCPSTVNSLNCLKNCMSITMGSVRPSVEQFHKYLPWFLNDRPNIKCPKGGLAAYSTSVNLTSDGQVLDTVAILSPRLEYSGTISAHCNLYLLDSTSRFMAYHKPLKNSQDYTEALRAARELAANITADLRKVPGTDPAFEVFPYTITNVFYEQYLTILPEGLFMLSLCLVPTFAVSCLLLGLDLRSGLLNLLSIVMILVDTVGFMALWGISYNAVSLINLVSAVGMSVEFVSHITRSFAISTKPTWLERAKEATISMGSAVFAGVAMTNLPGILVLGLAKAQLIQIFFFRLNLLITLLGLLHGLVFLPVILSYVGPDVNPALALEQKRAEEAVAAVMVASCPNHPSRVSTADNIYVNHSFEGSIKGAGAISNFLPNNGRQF
Description: Binding affinity to human GFP-tagged NPC1L1 L1072T/L1168I mutant expressed in HEK293 cells assessed as localization to plasma membrane at 30 uM after 24 hrs by fluorescence microscopic analysis. Format: cell-based. Summed up: (§1)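 HEK293 cells stably expressing EGFP-tagged NPC1L1 L1072T/L1168I were plated on poly-D-lysine-coated glass-bottomed wells (20 µg/mL in PBS) and grown 24 h. They were then exposed to compound at 10 or 30 µM (0.1% final DMSO) and fixed in 3.7% formaldehyde-PBS. Read-out was % of EGFP signal localized to the plasma membrane.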

The target in data set [3] is T1, NPC1-like intracellular cholesterol transporter 1 (Homo sapiens). Description: Binding affinity to human EGFP-tagged NTD-deleted NPC1L1 L1072T/L1168I mutant expressed in HEK293 cells assessed as localization to plasma membrane after 24 hrs by fluorescence microscopic analysis. Format: cell-based. Summed up:
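Stable HEK293 lines expressing NTD-deleted NPC1L1 L1072T/L1168I-EGFP were grown 24 h on poly-D-lysine-coated glass-bottomed wells and treated with compound (0.1% final DMSO). Cells were fixed in 3.7% formaldehyde-PBS with Hoechst-33342 nuclear counterstain. NPC1L1-GFP localization was examined by fluorescence imaging.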

For data set [4] the target is unchanged. Description: Binding affinity to human EGFP-tagged full-length NPC1L1 L1072T/L1168I mutant expressed in HEK293 cells assessed as protein stabilization after 24 hrs by fluorescence assay. The format is cell-based. Summed up:
(§2)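 Steady-state levels of full-length or NTD-deleted NPC1L1 L1072T/L1168I-GFP were measured in stably expressing HEK293 cells treated with compound at 1–30 µM or vehicle. GFP fluorescence in cell lysates was normalized to total protein by bicinchoninic acid assay. Values are expressed as % of vehicle-treated cells.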

For data set [5] the target is unchanged. Description: Binding affinity to human EGFP-tagged NTD-deleted NPC1L1 L1072T/L1168I mutant expressed in HEK293 cells assessed as protein stabilization after 24 hrs by fluorescence assay. The format is cell-based. In short, it runs like this: as §2
For data set [6] the target is unchanged. Description: Binding affinity to human GFP-tagged NPC1L1 L1072T/L1168I mutant expressed in HEK293 cells assessed as localization to plasma membrane at 10 uM after 24 hrs by fluorescence microscopic analysis. The format is cell-based. In short, it runs like this: as §1
The species entered for data set [7] is Homo sapiens. Description: Selectivity for human GFP-tagged NPC1L1 L1072T/L1168I mutant over LXR (unknown origin).
For data set [8], the system named is HEK293. Description: Cytotoxicity against HEK293 cells transfected with human GFP-tagged NPC1L1 L1072T/L1168I mutant at 30 uM. The settings on record: hek293, 30 µM. Format: cell-based.

Consider `CCCCn1c(=O)c2c(c3cc(C(=O)N(CC)C4CC4)ccc31)CCCCC2`, for which the result in data set [1] was inactive. The Activity in data set [2] was found to be 45%; in data set [6], 8%. Also, the result in data set [3], in data set [4] and in data set [5] was Active. For the same compound, the Selectivity ratio in data set [7] came out at 2.

For the compound `CCCCCCn1c(=O)c2c(c3cc(C(=O)N(CC)C4CC4)ccc31)CCCCC2`, the Activity entry is “Toxic” in data set [8] and 1% in data set [6].
